According to ChEMBL document CHEMBL1132156, “Synthesis and structure-activity relationships of potential anticancer agents: alkylcarbamates of 3-(9-acridinylamino)-5-hydroxymethylaniline” (J Med Chem, 1999):

Assays:
HL-60 = assay: In vitro inhibition of human leukemic HL-60 cell growth in culture; type: functional, cell-based
How it was run: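 HL-60 cells were seeded at 5×10^4 cells/mL in RPMI 1640 with 10% heat-inactivated FBS, penicillin and streptomycin, at 37 °C in 5% CO2. Cells were exposed for 72 h to six or seven drug concentrations, run in duplicate. Viability was read by XTT-tetrazolium microculture absorbance, and IC50 was derived from median-effect plot analysis.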

Mus musculus [1] = assay: […] anticancer activity against B6D2F-1 mice bearing P388 leukemia measured by the Average survival time(day+/-SD) at an intravenous dose of 18(mg/kg).; type: functional
How it was run: (§1)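 Male B6D2F1 mice, 8 weeks old, 20–25 g. P388/0 ascites cells (0.2 mL, ascites:saline 1.10) were implanted iv on day 0, and the tumor grew in the liver. Drug was given iv by tail vein on days 1, 3, 5, 7 and 9 (Q2Dx5), with 4–5 mice per group. Survival time was scored as 8 a.m. (0.0), 1 p.m. (0.25) or 5 p.m. (0.5) deaths. %ILS was averaged against untreated controls, and toxic deaths were counted.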

Mus musculus [2] = assay: […] anticancer activity against B6D2F-1 mice bearing P388 leukemia measured by the Average survival time(day+/-SD) at an intravenous dose of 24(mg/kg).; type: functional; how it was run: as §1
Mus musculus [3] = assay: […] anticancer activity against B6D2F-1 mice bearing P388 leukemia measured by the average survival time(day+/-SD) at an intravenous dose of 12(mg/kg)..; type: functional; how it was run: as §1
Mus musculus [4] = assay: […] anticancer activity against B6D2F-1 mice bearing P388 leukemia measured by the average weight change(g) after day 7 at an intravenous dose of 18(mg/kg).; type: functional
How it was run: (§2)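 Male B6D2F1 mice (8 weeks old, 20–25 g) were implanted iv on day 0 with P388/0 ascites cells (0.2 mL; ascites:saline 1.10), which grew in the liver. Drug was given iv via the tail vein, Q2Dx5, on days 1, 3, 5, 7 and 9. Groups had 4–5 mice. Day 1 value is mean body weight; later days are weight change.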

Mus musculus [5] = assay: […] anticancer activity against B6D2F-1 mice bearing P388 leukemia measured by the average weight change(g) after day 7 at an intravenous dose of 24(mg/kg).; type: functional; how it was run: as §2
Mus musculus [6] = assay: […] anticancer activity against B6D2F-1 mice bearing P388 leukemia measured by the average weight change(g) after day 11 at an intravenous dose of 18(mg/kg).; type: functional; how it was run: as §2
Mus musculus [7] = assay: […] anticancer activity against B6D2F-1 mice bearing P388 leukemia measured by the average weight change(g) after day 7 at an intravenous dose of 12(mg/kg).; type: functional; how it was run: as §2
Mus musculus [8] = assay: […] anticancer activity against B6D2F-1 mice bearing P388 leukemia measured by the increase in lifespan(%) at an intravenous dose of 12(mg/kg)..; type: functional; how it was run: as §1
Mus musculus [9] = assay: […] anticancer activity against B6D2F-1 mice bearing P388 leukemia measured by the increase in lifespan(%) at an intravenous dose of 18(mg/kg).; type: functional; how it was run: as §1
Mus musculus [10] = assay: […] anticancer activity against B6D2F-1 mice bearing P388 leukemia measured by the average weight change(g) after day 11 at an intravenous dose of 24(mg/kg).; type: functional; how it was run: as §2
Mus musculus [11] = assay: […] anticancer activity against B6D2F-1 mice bearing P388 leukemia measured by the average weight change(g) after day 11 at an intravenous dose of 12(mg/kg).; type: functional; how it was run: as §2
Mus musculus [12] = assay: […] anticancer activity against B6D2F-1 mice bearing P388 leukemia measured by the average weight change(g) after day 9 at an intravenous dose of 12(mg/kg).; type: functional
How it was run: (§3)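 Male B6D2F1 mice (8 weeks old, 20–25 g) were implanted iv on day 0 with P388/0 ascites cells (0.2 mL; ascites:saline = 1.10). Tumor grew in the liver. Drug was given iv via the tail vein, Q2Dx5, on days 1, 3, 5, 7 and 9. Body weight was recorded on days 1, 7, 9 and 11 and reported as the average change (g).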

Mus musculus [13] = assay: […] anticancer activity against B6D2F-1 mice bearing P388 leukemia measured by the average weight change(g) after day 9 at an intravenous dose of 18(mg/kg).; type: functional; how it was run: as §3
Mus musculus [14] = assay: […] anticancer activity against B6D2F-1 mice bearing P388 leukemia measured by the average weight change(g) after day 9 at an intravenous dose of 24(mg/kg).; type: functional; how it was run: as §3
Mus musculus [15] = assay: […] anticancer activity against B6D2F-1 mice bearing P388 leukemia measured by the increase in lifespan(%) at an intravenous dose of 24(mg/kg).; type: functional; how it was run: as §1
Mus musculus [16] = assay: […] anticancer activity against 5 B6D2F-1 mice bearing P388 leukemia measured by the toxicity death at an intravenous dose of 12(mg/kg)..; type: organism-based; conditions: in vivo; how it was run: as §1
Mus musculus [17] = assay: […] anticancer activity against 5 B6D2F-1 mice bearing P388 leukemia measured by the toxicity death at an intravenous dose of 18(mg/kg).; type: organism-based; conditions: in vivo; how it was run: as §1
Mus musculus [18] = assay: […] anticancer activity against 5 4 B6D2F-1 mice bearing P388 leukemia measured by the toxicity death at an intravenous dose of 24(mg/kg).; type: organism-based; conditions: in vivo; how it was run: as §1
Mus musculus [19] = assay: […] anticancer activity against B6D2F-1 mice bearing P388 leukemia measured by the average body weight(g) after day 1 at an intravenous dose of 18(mg/kg).
Mus musculus [20] = assay: […] anticancer activity against B6D2F-1 mice bearing P388 leukemia measured by the average body weight(g) after day 1 at an intravenous dose of 24(mg/kg).
Mus musculus [21] = assay: […] anticancer activity against B6D2F-1 mice bearing P388 leukemia measured by the average body weight(g) after day 1 at an intravenous dose of 12(mg/kg).

Work on Nc1cc(CO)cc(Nc2c3ccccc3nc3c([N+](=O)[O-])cccc23)c1 yielded an IC50 (HL-60) of 14000 nM.
Work on COc1cccc2c(Nc3cc(N)cc(CO)c3)c3ccccc3nc12 yielded an IC50 (HL-60) of 11 nM.
CNC(=O)c1cccc2c(Nc3cc(N)cc(CO)c3)c3cccc(C)c3nc12 gave an IC50 (HL-60) of 93 nM.
O=C(Nc1cc(CO)cc(Nc2c3ccccc3nc3ccccc23)c1)OCc1ccccc1 showed an IC50 (HL-60) of 29 nM.
In the case of COc1cccc2c(Nc3cc(N)cc(CO)c3)c3cccc(C(=O)NCCN(C)C)c3nc12, the IC50 (HL-60) is reported as 38 nM.
For CCCOC(=O)Nc1cc(CO)cc(Nc2c3ccccc3nc3ccccc23)c1, the IC50 (HL-60) was 8 nM.
CCOC(=O)Nc1cc(CO)cc(Nc2c3cccc(C)c3nc3c(C(=O)NC)cccc23)c1 was tested, and the IC50 (HL-60) was 11 nM.
Cc1cccc2c(Nc3cc(N)cc(CO)c3)c3ccccc3nc12 was tested, and the IC50 (HL-60) was 7.6 nM.
Work on CCOC(=O)Nc1cc(CO)cc(Nc2c3ccccc3nc3c(C(=O)NCCN(C)C)cccc23)c1 yielded an IC50 (HL-60) of 5.7 nM.
CN(C)CCNC(=O)c1cccc2c(Nc3cc(N)cc(CO)c3)c3ccccc3nc12 showed an IC50 (HL-60) of 130 nM.
With CCOC(=O)Nc1cc(CO)cc(Nc2c3ccccc3nc3c(OC)cccc23)c1 the IC50 (HL-60) was 10 nM.
CC(C)(C)OC(=O)Nc1cc(CO)cc(Nc2c3ccccc3nc3ccccc23)c1 was tested, and the IC50 (HL-60) was 24 nM, the Average survival (Mus musculus [1]) was 22.1 days and the Average survival (Mus musculus [2]) was 21 days. The Average survival (Mus musculus [3]) was 18 days, the Average weight change (Mus musculus [4]) was -1.3 g and the Average weight change (Mus musculus [5]) was -1.4 g. The Average weight change (Mus musculus [6]) was -1.6 g, the Average weight change (Mus musculus [7]) was -0.1 g and the Increase in life-span (Mus musculus [8]) was 181%. The Increase in life-span (Mus musculus [9]) was 245%, the Average weight change (Mus musculus [10]) was -1.8 g and the Average weight change (Mus musculus [11]) was 0.3 g. The Average weight change (Mus musculus [12]) was -0.7 g, the Average weight change (Mus musculus [13]) was -1.2 g and the Average weight change (Mus musculus [14]) was -1.4 g. The Increase in life-span (Mus musculus [15]) was 228%, the Toxicity related death (Mus musculus [16]) was 0 and the Toxicity related death (Mus musculus [17]) was 0. For the same compound, the Toxicity related death (Mus musculus [18]) was 2, the Body weight (Mus musculus [19]) was 23.9 g and the Body weight (Mus musculus [20]) was 22.3 g. It also gave a Body weight (Mus musculus [21]) of 23.1 g.
With Cc1cccc2c(Nc3cc(N)cc(CO)c3)c3cccc(C(=O)NCCN(C)C)c3nc12 the IC50 (HL-60) was 7.4 nM.
For CNC(=O)c1cccc2c(Nc3cc(N)cc(CO)c3)c3cccc(OC)c3nc12, the IC50 (HL-60) was 120 nM.
CCOC(=O)Nc1cc(CO)cc(Nc2c3ccccc3nc3c(Cl)cccc23)c1 gave an IC50 (HL-60) of 67 nM.
